# Measured values from different studies.
# Compare with care: the assays were run in different laboratories.
# Organism: Lodderomyces parapsilosis
# Read-out: microbial growth
# Technique: broth dilution
Structure (SMILES),system,setting,MIC
OC(Cn1cncn1)(Cn1cncn1)c1ccc(F)cc1F,ATCC22019,48 h,50 µg/mL
CN1CCN(CC(O)(Cn2cncn2)c2ccc(F)cc2F)CC1 (stereo not drawn),ATCC22019,48 h,0.975 µg/mL
CCCCNS(=O)(=O)c1ccc(-c2ccc3oc(C(=O)c4cc(O)c(O)c(O)c4)cc3c2)cc1,,,8 to 16 µg/mL
OC(Cn1cncn1)(Cn1cncn1)c1ccc(F)cc1F,ATCC22019,,1 µg/mL
O=C1/C(=C/c2cc(O)c(O)c(O)c2)Oc2ccccc21,,,8 µg/mL
CCCCCN1CCN(CC(O)(Cn2cncn2)c2ccc(F)cc2F)CC1 (stereo not drawn),ATCC22019,48 h,15.6 µg/mL
C[C@@H]1[C@H](O)[C@@H](C)/C=C/C=C/C=C/C=C/C=C/C=C/C=C/[C@H](O[C@@H]2O[C@H](C)[C@@H](O)[C@H](N)[C@@H]2O)C[C@@H]2O[C@](O)(C[C@@H](O)C[C@@H](O)[C@H](O)CC[C@@H](O)C[C@@H](O)CC(=O)O[C@H]1C)C[C@H](O)[C@H]2C(=O)O,ATCC22019,,0.5 µg/mL
CCCCCN1CCNCC1,ATCC22019,48 h,> 31.3 µg/mL
C[C@@H]1[C@H](O)[C@@H](C)/C=C/C=C/C=C/C=C/C=C/C=C/C=C/[C@H](O[C@@H]2O[C@H](C)[C@@H](O)[C@H](N)[C@@H]2O)C[C@@H]2O[C@](O)(C[C@@H](O)C[C@@H](O)[C@H](O)CC[C@@H](O)C[C@@H](O)CC(=O)O[C@H]1C)C[C@H](O)[C@H]2C(=O)O,,,0.25 µg/mL
